Square brackets hold non-standard residues; d marks the D form. Peptide text beside a SMILES is read from it. * marks the point of attachment. Hydrocinnamoyl = O=C(CCc1ccccc1)*; pNA = O=[N+]([O-])c1ccc(N*)cc1; Undecanoyl = CCCCCCCCCCC(=O)*; pGlu = O=C1CC[C@@H](C(=O)O)N1; Ac6c = NC1(C(=O)O)CCCCC1; Piperidide = C1CCN(*)CC1; Cbz = O=C(OCc1ccccc1)*; NHBn = c1ccc(CN*)cc1; X1 = Fc1ccc(N*)cc1Cl
organism: Rattus norvegicus; test: Inhibition of rat recombinant Rab geranylgeranyltransferase at 100 uM in presence of canine Rab7 and rat REP1 NBD-FPP based continuous fluorimetric assay
Outline: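 Continuous fluorometric assay in 96/384-well format: 3 μM Rab7, 3 μM REP1, 9 μM NBD-FPP and 400 nM RabGGTase, with or without inhibitor. […] IC50 was calculated from three independent measurements.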

Row | Compound | inhibition [%]
1 | COC(=O)CNC(=O)[C@H](CO)NC(=O)[C@H](Cc1ccccc1)NC(=O)C1COC(c2ccccc2)=N1 (some centres undefined) | 114
2 | O=C(CNC(=O)[C@@H]1CCCN1C(=O)c1coc(-c2ccccc2)n1)N[C@@H](Cc1ccc(O)cc1)C(=O)Nc1ccc(F)cc1F | 89
3 | NC(=O)CC[C@H](NC(=O)[C@H](Cc1ccccc1)NC(=O)CNC(=O)CCc1ccccc1)C(=O)O (Hydrocinnamoyl-Gly-Phe-Gln-OH) | 94
4 | C[C@H](NC(=O)CCc1ccccc1)C(=O)N[C@@H](Cc1ccccc1)C(=O)N[C@@H](CCC(N)=O)C(=O)OCCCCO | 44
5 | O=C(CNC(=O)[C@H](Cc1ccc(O)cc1)NC(=O)c1ccc(F)cc1)N[C@@H](Cc1ccc(O)cc1)C(=O)O | 90
6 | CCCCCCCCCCCOc1ccc(C(=O)N[C@@H](Cc2ccc(O)cc2)C(=O)N[C@@H](Cc2ccc(O)cc2)C(=O)N[C@@H](Cc2ccc(O)cc2)C(=O)O)cc1 | 106
7 | CCCCCCCCCCC(=O)N[C@@H](Cc1c[nH]cn1)C(=O)N[C@@H](Cc1c[nH]cn1)C(=O)N[C@@H](Cc1ccc(O)cc1)C(=O)OC (Undecanoyl-His-His-Tyr-OMe) | 64
8 | COc1ccc(C[C@@H](C(=O)N(C)[C@@H](Cc2ccccc2)C(=O)O)N(C)C(=O)[C@@H](Cc2ccc(O)cc2)NC(=O)CCc2ccccc2)cc1 | 46
9 | O=C(CCNC(=O)[C@H](Cc1c[nH]cn1)NC(=O)OCc1ccccc1)N[C@@H](Cc1ccc(O)cc1)C(=O)O | 90
10 | COc1ccc(C[C@@H](C(=O)N(C)[C@@H](Cc2ccccc2)C(=O)OCC(=O)O)N(C)C(=O)[C@@H](Cc2ccc(O)cc2)NC(=O)CCc2ccccc2)cc1 | 47
11 | CCCCCCCCCCCNC(=O)[C@H](Cc1ccc(O)cc1)NC(=O)CNC(=O)[C@H](Cc1ccc(O)cc1)NC(=O)CCc1ccc(F)cc1 | 88
12 | CC(C)CCNC(=O)[C@H](Cc1ccccc1)NC(=O)[C@H](Cc1ccccc1)NC(=O)[C@H](CC(C)C)NC(=O)/C=C/c1ccccc1 | 92
13 | O=C(N[C@H](Cc1cnc[nH]1)C(=O)N[C@@H](Cc1ccc(O)cc1)C(=O)N[C@@H](Cc1ccccc1)C(=O)O)OCc1ccc(OCc2ccccc2)cc1 | 47
14 | CC(C)C[C@H](NC(=O)[C@H](CO)NC(=O)[C@H](Cc1ccccc1)NC(=O)CCc1ccccc1)C(=O)O | 80
15 | O=C(CNC(=O)[C@H](Cc1ccc(O)cc1)NC(=O)c1coc(-c2ccccc2)n1)N[C@@H](Cc1ccc(O)cc1)C(=O)O | 58
16 | NC(=O)CC[C@H](NC(=O)[C@H](Cc1ccccc1)NC(=O)[C@H](CO)NC(=O)CCc1ccccc1)C(=O)NC1CCCCC1 | 99
17 | CC(C)C[C@H](NC(=O)[C@H](CO)NC(=O)[C@H](Cc1ccccc1)NC(=O)c1ccc(-c2ccccc2)cc1)C(=O)OCCCl | 53
18 | O=C(CNC(=O)[C@H](Cc1c[nH]cn1)NC(=O)c1coc(-c2ccccc2)n1)N[C@@H](Cc1ccc(O)cc1)C(=O)O | 99
19 | CC(C)C[C@H](NC(=O)[C@H](CO)NC(=O)[C@H](Cc1ccccc1)NC(=O)/C=C/c1ccc(F)cc1)C(=O)NNc1ccccc1 | 95
20 | COC(=O)[C@H](Cc1ccccc1)NC(=O)[C@H](CC(C)C)NC(=O)[C@@H]1CCCN1C(=O)/C=C/c1ccccc1 | 79

Row | Compound | inhibition [%]
21 | NC(=O)[C@H](Cc1ccc(O)cc1)NC(=O)CNC(=O)[C@H](Cc1c[nH]cn1)NC(=O)OCc1ccccc1 (Cbz-His-Gly-Tyr-NH2) | 89
22 | CC[C@H](C)[C@H](NC(=O)c1ccc(-c2ccccc2)cc1)C(=O)N[C@@H](C(=O)N[C@@H](CCC(N)=O)C(=O)N1CCOCC1)C(C)C | 92
23 | NC(=O)CC[C@H](NC(=O)[C@H](Cc1ccccc1)NC(=O)[C@H](CO)NC(=O)CCc1ccccc1)C(=O)Nc1ccc([N+](=O)[O-])cc1 (Hydrocinnamoyl-Ser-Phe-Gln-pNA) | 93
24 | O=C(CCNC(=O)[C@H](Cc1c[nH]cn1)NC(=O)OCc1ccccc1)N[C@@H](Cc1ccc(O)cc1)C(=O)Nc1nccs1 | 73
25 | CCCCCCCCCCC(=O)NC(Cc1ccc(O)cc1)C(=O)N[C@@H](Cc1c[nH]cn1)C(=O)N[C@@H](Cc1c[nH]cn1)C(=O)NCC(O)CO (some centres undefined) | 89
26 | CCCCCCCCCCC(=O)N[C@@H](Cc1ccc(O)cc1)C(=O)N[C@@H](Cc1cnc[nH]1)C(=O)N[C@@H](Cc1ccc(O)cc1)C(=O)NCCCn1ccnc1 | 32
27 | O=C(/C=C/c1ccc(F)cc1)N[C@@H](CO)C(=O)N[C@@H](Cc1ccccc1)C(=O)N[C@@H](CO)C(=O)Nc1ccccc1 | 73
28 | CCCCCCCCCCC(=O)N[C@@H](Cc1ccc(O)cc1)C(=O)N[C@@H](Cc1c[nH]cn1)C(=O)N[C@@H](Cc1c[nH]cn1)C(=O)NCCCCN | 73
29 | C[C@H](NC(=O)[C@@H](NC(=O)c1ccc(-c2ccccc2)cc1)[C@@H](C)O)C(=O)N[C@@H](CCC(N)=O)C(=O)NNc1ccccc1 | 96
30 | CCCCCCCCCCC(=O)N[C@@H](Cc1c[nH]cn1)C(=O)N[C@@H](Cc1c[nH]cn1)C(=O)N[C@@H](CO)C(=O)Nc1ccccn1 | 61
31 | CCCCCc1ccc(/C=C/C(=O)N[C@H](Cc2cnc[nH]2)C(=O)N[C@@H](Cc2ccc(O)cc2)C(=O)N[C@@H](Cc2ccccc2)C(=O)O)cc1 | 17
32 | CCCCCCCCCCC(=O)N[C@@H](Cc1c[nH]cn1)C(=O)N[C@@H](Cc1cnc[nH]1)C(=O)N[C@@H](Cc1ccc(O)cc1)C(=O)OCCN | 97
33 | O=C(CNC(=O)[C@H](Cc1ccccc1)NC(=O)c1csc(-c2cccs2)n1)N[C@@H](CO)C(=O)Nc1nccs1 | 124
34 | CC(C)[C@H](NC(=O)c1coc(-c2ccccc2)n1)C(=O)NCC(=O)N[C@@H](Cc1c[nH]cn1)C(=O)Nc1ccc(F)cc1F | 55
35 | O=C(N[C@@H](Cc1cnc[nH]1)C(=O)N[C@@H](Cc1ccccc1)C(=O)N[C@@H](Cc1ccc(O)cc1)C(=O)O)OCc1ccc([N+](=O)[O-])cc1 | 61
36 | NC(=O)CC[C@H](NC(=O)[C@H](Cc1ccccc1)NC(=O)[C@H](CO)NC(=O)CCc1ccccc1)C(=O)NCc1ccccc1 (Hydrocinnamoyl-Ser-Phe-Gln-NHBn) | 87
37 | O=C(CNC(=O)c1coc(-c2ccccc2)n1)N[C@@H](Cc1cn(C(c2ccccc2)(c2ccccc2)c2ccccc2)cn1)C(=O)N[C@@H](Cc1ccccc1)C(=O)O | 77
38 | CON(C)C(=O)[C@H](CCC(=O)O)NC(=O)[C@H](C)NC(=O)[C@@H](NC(=O)c1ccc(-c2ccccc2)cc1)[C@@H](C)O | 102
39 | CC(C)C[C@H](NC(=O)[C@H](COC(C)(C)C)NC(=O)[C@H](Cc1ccccc1)NC(=O)CCc1ccccc1)C(=O)O | 88
40 | O=C(CNC(=O)[C@H](Cc1ccc(O)cc1)NC(=O)c1ccc(F)cc1)N[C@@H](Cc1ccc(O)cc1)C(=O)Nc1ccccc1 | 97

Row | Compound | inhibition [%]
41 | O=C(CNC(=O)c1coc(-c2ccccc2)n1)N[C@@H](Cc1cn(C(c2ccccc2)(c2ccccc2)c2ccccc2)cn1)C(=O)N[C@@H](Cc1cn(C(c2ccccc2)(c2ccccc2)c2ccccc2)cn1)C(=O)O | 91
42 | CCCCCCCCCCC(=O)N[C@@H](Cc1c[nH]cn1)C(=O)N[C@@H](Cc1ccccc1)C(=O)N[C@@H](Cc1ccc(O)cc1)C(N)=O (Undecanoyl-His-Phe-Tyr-NH2) | 45
43 | CCCCCCCCCCC(=O)N[C@@H](Cc1ccc(O)cc1)C(=O)N[C@@H](Cc1c[nH]cn1)C(=O)N[C@@H](Cc1c[nH]cn1)C(=O)O (Undecanoyl-Tyr-His-His-OH) | 64
44 | COC(=O)[C@H](CC(C)C)NC(=O)[C@H](CO)NC(=O)[C@H](Cc1ccccc1)NC(=O)c1ccc(-c2ccccc2)cc1 | 94
45 | CCCCCc1ccccc1CCC(=O)N[C@H](Cc1cnc[nH]1)C(=O)N[C@@H](Cc1ccc(O)cc1)C(=O)N[C@@H](Cc1ccccc1)C(=O)O | 37
46 | COC(=O)[C@H](CC(C)C)NC(=O)[C@H](COC(C)(C)C)NC(=O)[C@H](Cc1ccccc1)NC(=O)c1ccc(-c2ccccc2)cc1 | 84
47 | CC(C)C[C@H](NC(=O)[C@@H]1CCC(=O)N1)C(=O)N[C@@H](CCCCN)C(=O)NC1(C(=O)Nc2ccc(F)c(Cl)c2)CCCCC1 ([pGlu]LK[Ac6c]-X1) | 105
48 | O=C(N[C@@H](Cc1ccc(O)cc1)C(=O)N[C@@H](Cc1ccc(O)cc1)C(=O)N[C@@H](Cc1ccc(O)cc1)C(=O)Nc1nccs1)c1ccc(F)cc1F | 78
49 | COC(=O)COC(=O)[C@H](Cc1ccccc1)N(C)C(=O)[C@H](Cc1ccc(OC)cc1)N(C)C(=O)[C@@H](Cc1ccc(O)cc1)NC(=O)CCc1ccccc1 | 88
50 | C[C@H](NC(=O)[C@@H](NC(=O)c1ccc(-c2ccccc2)cc1)[C@@H](C)O)C(=O)N[C@@H](CCC(=O)O)C(N)=O | 82
51 | O=C(CCc1ccccc1)N[C@@H](CO)C(=O)N[C@@H](Cc1ccccc1)C(=O)N[C@@H](CO)C(=O)N1CCCCC1 (Hydrocinnamoyl-Ser-Phe-Ser-Piperidide) | 62
52 | NCCCC[C@H](NC(=O)CCc1ccccc1)C(=O)N[C@@H](Cc1c[nH]cn1)C(=O)N[C@@H](CO)C(=O)O (Hydrocinnamoyl-Lys-His-Ser-OH) | 89
53 | CC(C)(C)Oc1ccc(C[C@H](NC(=O)CNC(=O)[C@H](Cc2cn(C(c3ccccc3)(c3ccccc3)c3ccccc3)cn2)NC(=O)c2coc(-c3ccccc3)n2)C(=O)O)cc1 | 80
54 | O=C(CCc1ccc(F)cc1)N[C@@H](Cc1ccc(O)cc1)C(=O)NCC(=O)N[C@@H](Cc1ccc(O)cc1)C(=O)NCc1ccccc1 | 127
55 | CCCCCCCCCCC(=O)N[C@@H](Cc1c[nH]cn1)C(=O)N[C@@H](Cc1ccccc1)C(=O)N[C@@H](Cc1ccc(O)cc1)C(=O)OC (Undecanoyl-His-Phe-Tyr-OMe) | 68
56 | NC(=O)CC[C@H](NC(=O)[C@H](Cc1ccccc1)NC(=O)CNC(=O)CCc1ccccc1)C(N)=O (Hydrocinnamoyl-Gly-Phe-Gln-NH2) | 103
57 | O=C(CNC(=O)[C@H](Cc1c[nH]cn1)NC(=O)OCc1ccccc1)N[C@@H](Cc1ccc(O)cc1)C(=O)NCC(O)CO (some centres undefined) | 74
58 | C[C@@H](O)[C@H](NC(=O)C(Br)C(Br)c1ccccc1)C(=O)N[C@@H](Cc1ccccc1)C(=O)N[C@@H](CCC(N)=O)C(=O)Nc1nccs1 (some centres undefined) | 93
59 | CC[C@H](C)[C@H](NC(=O)c1ccc(-c2ccccc2)cc1)C(=O)N[C@@H](C(=O)N[C@@H](CCC(N)=O)C(=O)N1CCCCC1)C(C)C | 100
